Assay results published in ChEMBL document CHEMBL4350959, “Design and Identification of a Novel, Functionally Subtype Selective GABAA Positive Allosteric Modulator (PF-06372865)” (J Med Chem, 2019).
Converted amounts (≈) assume the structure as drawn.

Legend:
[1] = Lipophilicity, log D of the compound; assay type: physicochemical; details: octanol/water
How it was run: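 LogD was either measured or calculated with an internal logD model.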

[2] = Volume of distribution at steady state in dog; assay type: ADME, Canis lupus familiaris; details: in vivo, read-out: Vdss
[3] = Permeability in RRCK cells; assay type: ADME, cell-based, Canis lupus familiaris, MDCKII-LE; details: dog, MDCK; read-out: permeability
How it was run: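 Transcellular permeability across Ralph Russ canine kidney (RRCK) cell monolayers, reported as x10^-6 cm/sec.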

[4] = Volume of distribution at steady state in rat; assay type: ADME; details: in vivo, read-out: Vdss
[5] = Oral bioavailability in rat; assay type: ADME, organism-based; details: in vivo
[6] = Solubility of the compound at pH 6.5; assay type: physicochemical; details: buffer
[7] = Oral bioavailability in dog; assay type: ADME, organism-based, Canis lupus familiaris; details: in vivo

Row | Compound | logD [1] | also measured
1 | CCn1cnc2c(-c3ccc(F)c(-c4ccc(S(=O)(=O)C5CC5)cc4OC)c3)cnnc21 | 2.7 | 
2 | CCn1cnc2c(-c3ccc(Cl)c(-c4ccc(S(=O)(=O)CC)cc4OC)c3)cnnc21 | 3.1 | 
3 | CCn1cnc2c(-c3ccc(F)c(-c4ccc(S(C)(=O)=O)cc4OC)c3)cnnc21 | 2.5 | 
4 | CCn1cnc2c(-c3ccc(F)c(-c4ccc(S(=O)(=O)C(C)C)cc4OC)c3)cnnc21 | 3 | 
5 | CCn1cnc2c(-c3ccc(F)c(-c4ccc(S(=O)(=O)CC)cc4F)c3)cnnc21 | 2.6 | 
6 | CCS(=O)(=O)c1ccc(-c2cc(-c3cnnc4c(OC)cnn34)ccc2F)cc1 | 2.8 | 
7 | CC(=O)N1CC(Oc2cc(-c3cnnc4c3ncn4C(C)C)ccc2F)C1 | 1.6 | 
8 | CCc1cnn2c(-c3ccc(F)c(-c4ccc(S(=O)(=O)CC)cc4)c3)cnnc12 | 3.5 | 
9 | CCn1cnc2c(-c3ccc(F)c(OCc4ccccn4)c3)cnnc21 | 2.5 | 
10 | CCn1cnc2c(-c3ccc(F)c(Oc4cnc(C#N)nc4)c3)cnnc21 | 2 | 
11 | CC(C)n1cnc2c(-c3ccc(F)c(Oc4ccc(C#N)cn4)c3)cnnc21 | 2.7 | 
12 | CCn1nnc2c(-c3ccc(F)c(-c4ccc(S(=O)(=O)CC)cc4)c3)cnnc21 | 3.3 | 
13 | N#Cc1ccc(Oc2cc(-c3cnnc4c3ncn4C3CC3)ccc2F)nc1 | 2.3 | 
14 | CCn1cnc2c(-c3ccnc(OC)c3)cnnc21 | 1.5 | 
15 | CCc1cnn2c(-c3ccc(F)c(-c4ccc(S(=O)(=O)CC)cc4)c3)ccnc12 | 3.9 | 
16 | CCn1cnc2c(-c3ccc(F)c(-c4cc5c(cc4OC)C(=O)N(C)C5)c3)cnnc21 | 2.6 | Vd [2]: 2.61 L/kg; Papp [3]: 21 ×10⁻⁶ cm/s; Vd [4]: 0.55 L/kg; bioavailability [5]: 76%; solubility [6]: 15 µM (≈ 6.26 µg/mL); bioavailability [7]: 43%
17 | CCn1cnc2c(-c3ccnc(Oc4cccc(S(=O)(=O)CC)c4)c3)cnnc21 | 1.6 | 
18 | CCn1cnc2c(-c3ccnc(Oc4ccccc4)c3)cnnc21 | 2.6 | 

Now from value to molecule, other results behind:

Row | logD [1] | Compound | also measured
19 | 2.9 | CCn1cnc2c(-c3ccc(F)c(-c4ccc(S(=O)(=O)CC)cc4)c3)cnnc21 | 
20 | 2.2 | CCn1cnc2c(-c3ccc(F)c(-c4ccc(S(=O)(=O)C5COC5)cc4OC)c3)cnnc21 | 
21 | 2.6 | CCn1cnc2c(-c3ccc(F)c(-c4ccc5c(c4)C(=O)N(C)C5)c3)cnnc21 | 
22 | 2.6 | CCn1cnc2c(-c3ccc(F)c(-c4cccnc4)c3)cnnc21 | 
23 | 3.2 | CCn1cnc2c(-c3ccc(F)c(-c4ccc(S(=O)(=O)CC)cc4Cl)c3)cnnc21 | 
24 | 3.1 | Cc1cc(-c2cc(-c3cnnc4c3ncn4C(C)C)ccc2F)ccn1 | 
25 | 2.8 | CCn1cnc2c(-c3ccc(F)c(-c4cccc(C(=O)NC)c4)c3)cnnc21 | 
26 | 2.3 | CCn1cnc2c(-c3ccc(F)c(Oc4cccc(S(=O)(=O)CC)c4)c3)cnnc21 | 
27 | 2.6 | CCn1cnc2c(-c3ccc(F)c(Oc4ccnc(C)c4)c3)cnnc21 | 
28 | 2.7 | CCn1cnc2c(-c3ccc(F)c(-c4ccc5c(c4)CN(C)C5=O)c3)cnnc21 | 
29 | 2.3 | CCn1cnc2c(-c3ccc(F)c(Oc4ccc(C#N)cn4)c3)cnnc21 | 
30 | 3 | CCn1cnc2c(-c3ccc(F)c(-c4cc(C(=O)NC)ccc4F)c3)cnnc21 | 
31 | 2.5 | CCn1cnc2c(-c3ccc(F)c(-c4ccc(C(=O)N(C)C)cc4)c3)cnnc21 | 
32 | 2.9 | Cc1cc(-c2cc(-c3cnnc4c3ncn4C3CC3)ccc2F)ccn1 | 
33 | 3.3 | CCOc1cc(S(=O)(=O)CC)ccc1-c1cc(-c2cnnc3c2ncn3CC)ccc1F | 
34 | 2.7 | CCn1cnc2c(-c3ccc(F)c(-c4ccc(S(=O)(=O)CC)cc4OC)c3)cnnc21 [DARIGABAT] | Vd [2]: 3.4 L/kg; Papp [3]: 17 ×10⁻⁶ cm/s; Vd [4]: 2.1 L/kg; bioavailability [5]: 99%; solubility [6]: 95 µM (≈ 41.8 µg/mL); bioavailability [7]: 130%
